# Results from different studies.
# Each line is one published result; the experiments were not run side by side.
# Target: Tyrosine-protein kinase Mer (MERTK, Homo sapiens, UniProt Q12866)
# One construct used (Q12866 21-999): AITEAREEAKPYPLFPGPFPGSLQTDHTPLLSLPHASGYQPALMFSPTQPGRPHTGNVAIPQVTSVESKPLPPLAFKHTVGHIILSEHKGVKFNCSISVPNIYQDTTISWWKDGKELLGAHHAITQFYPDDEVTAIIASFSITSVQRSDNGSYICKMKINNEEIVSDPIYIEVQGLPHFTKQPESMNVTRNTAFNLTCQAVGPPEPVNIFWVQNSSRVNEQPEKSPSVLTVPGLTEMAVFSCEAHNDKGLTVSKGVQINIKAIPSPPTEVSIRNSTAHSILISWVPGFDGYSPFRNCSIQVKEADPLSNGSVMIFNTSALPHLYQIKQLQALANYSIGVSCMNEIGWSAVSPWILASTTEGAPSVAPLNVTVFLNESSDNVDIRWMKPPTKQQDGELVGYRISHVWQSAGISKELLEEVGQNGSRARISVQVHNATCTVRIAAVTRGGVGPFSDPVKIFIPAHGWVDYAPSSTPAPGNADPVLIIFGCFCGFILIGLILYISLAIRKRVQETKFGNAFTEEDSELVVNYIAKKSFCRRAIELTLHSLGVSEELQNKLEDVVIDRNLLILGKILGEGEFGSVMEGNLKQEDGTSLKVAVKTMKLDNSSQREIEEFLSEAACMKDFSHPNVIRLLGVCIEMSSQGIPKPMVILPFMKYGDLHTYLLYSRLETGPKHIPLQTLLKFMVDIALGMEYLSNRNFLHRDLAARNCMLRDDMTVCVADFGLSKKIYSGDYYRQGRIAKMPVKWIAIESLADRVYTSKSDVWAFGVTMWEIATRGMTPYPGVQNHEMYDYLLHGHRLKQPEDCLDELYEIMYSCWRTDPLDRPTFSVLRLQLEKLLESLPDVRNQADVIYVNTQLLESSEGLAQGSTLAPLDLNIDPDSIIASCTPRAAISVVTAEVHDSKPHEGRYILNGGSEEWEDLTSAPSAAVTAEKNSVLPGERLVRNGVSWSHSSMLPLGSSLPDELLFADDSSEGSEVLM
Compound,test,setting,measurement,result
CC(C)(C)c1nc(-c2cccc(NS(=O)(=O)c3c(F)cccc3F)c2F)c(-c2ccnc(N)n2)s1,"enzyme activity, inhibitor, radiometric",1 µM,remaining activity,115%
CNCc1ccccc1-c1csc([C@H](C)Nc2nc(C)nc3cc(OC)c(OC)cc23)c1,"cell-free assay, competition with immobilised ligand",1 µM,remaining binding,72%
Cn1c2c(c3ccc(Cl)c(Cl)c31)C(C#N)C1(CCOCC1)NC2=O (stereo not drawn),"thermal stability, DSF",10 µM,ΔTm,-0.5 °C
O=c1cc(-c2cccc3c2Sc2ccccc2S3)oc(N2CCOCC2)c1,"enzyme activity, inhibitor",0.5 µM,remaining activity,97%
Cn1c2c(Cl)c(Cl)ccc2c2cn[nH]c(=O)c21,"thermal stability, DSF",10 µM,ΔTm,-0.5 °C
O=C(Nc1cnn(-c2csc(C(=O)NC3COC3)c2)c1)Nc1ccccc1Cl,"enzyme activity, inhibitor",5 µM,remaining activity,92.7%
CNC(=O)c1cc2c(Oc3ccc(NC(=O)C4(C(=O)Nc5ccc(F)cc5)CC4)cc3)ccnc2cc1OC,"enzyme activity, inhibitor, radiometric",1 µM,inhibition,99%
COc1ccc2c(O[C@@H]3C[C@H]4C(=O)N[C@]5(C(=O)O)CC5/C=C\CCCCC[C@H](NC(=O)OC5CCCC5)C(=O)N4C3)cc(-c3csc(NC(=O)C(C)C)n3)nc2c1C (stereo partly drawn),"cell-free assay, competition with immobilised ligand",1 µM,remaining binding,70%
COc1cc(Cl)c(C(=O)N[C@@H](CN[C@H]2CC[C@@H](N)CC2)Cc2ccc(C#N)cc2)cc1-c1ccc(CN[C@H](C)c2ccc(C)cc2)o1,"enzyme activity, inhibitor",1 µM,remaining activity,99%
Cc1nccc(COC(=O)N2C[C@@H]3[C@@H](CNC(=O)c4ccc5[nH]nnc5c4)[C@@H]3C2)n1,"cell-free assay, competition with immobilised ligand",1 µM,remaining binding,100%
CCCOc1ccc(OC)c(F)c1C(=O)c1ccc(C(=O)N[C@@H]2CNC[C@H]2NC(=O)c2ccc3[nH]ncc3c2)cc1,"enzyme activity, inhibitor",10 µM,remaining activity,36%
Cc1ccc(C(=O)NCc2ccsc2)cc1C#Cc1cn(C(C)C)c2ncnc(N)c12,"enzyme activity, inhibitor",1 µM,activity vs control,71%
Cc1ccc(Nc2nccc(N(C)c3ccc4c(C)n(C)nc4c3)n2)cc1S(N)(=O)=O,"enzyme activity, inhibitor",10 µM,inhibition,87%
CC(C)(O)c1cncc(-c2nc3ccc(F)cc3n2C2CC2)c1,"cell-free assay, competition with immobilised ligand",1 µM,remaining binding,96%
CNC(=O)c1cc(Oc2ccc(NC(=O)Nc3ccc(Cl)c(C(F)(F)F)c3)cc2)ccn1,"enzyme activity, inhibitor",10 µM,inhibition,82%
CC(C)(O)[C@H]1CC[C@H](Nc2ccc3ncc(-c4cccc(C(F)(F)F)c4)n3n2)CC1,"enzyme activity, inhibitor",1 µM,remaining activity,64.1%
Cc1ccc(C(=O)Nc2ccc(CN3CCN(C)CC3)c(C(F)(F)F)c2)cc1C#Cc1cnc2cccnn12,enzyme activity,23.5 nM,remaining activity,86%
CCCCN(CCCC)C(=O)CN1C[C@@H](c2cc(OC)c3c(c2)OCO3)[C@H](C(=O)O)[C@H]1CC(C)(C)CCC,"cell-free assay, competition with immobilised ligand",1 µM,remaining binding,100%
CCN(CC)CCNC(=O)c1c(C)[nH]c(/C=C2\C(=O)Nc3ccc(F)cc32)c1C,"enzyme activity, inhibitor",10 µM,inhibition,98%
Cn1c2c(Cl)c(Cl)ccc2c2cc(N)[nH]c(=O)c21,"thermal stability, DSF",10 µM,ΔTm,0.1 °C
Cn1nc(C(F)(F)F)cc1-c1cnc(N2CCc3cc(S(=O)(=O)Nc4c(F)cc(Cl)cc4F)cc(N4CCCC4=O)c32)nc1,"cell-free assay, competition with immobilised ligand",1 µM,remaining binding,100%
Cn1c2c(Cl)c(Cl)ccc2c2cc[nH]c(=O)c21,"thermal stability, DSF",10 µM,ΔTm,1.3 °C
CCCOc1ccc([C@H]2[C@H](C(=O)O)[C@@H](c3ccc4c(c3)OCO4)CN2CC(=O)Nc2c(CC)cccc2CC)cc1,"cell-free assay, competition with immobilised ligand",1 µM,remaining binding,87%
Cc1cnc(NC2CCOCC2)nc1-n1cnc(C(=O)NC(CN)c2cc(F)cc(Cl)c2)c1 (stereo not drawn),"enzyme activity, inhibitor, radiometric",1 µM,remaining activity,96%
COc1cc2ncnc(Nc3ccc(Oc4ccccc4)cc3C)c2cc1OC,"enzyme activity, inhibitor",1 µM,inhibition,87%
CN(C)C(=O)Cn1cc(-c2nc([C@@](C)(c3ccc(-c4cnc(N)nc4)cc3)C3CC3)no2)cn1,"cell-free assay, competition with immobilised ligand",1 µM,remaining binding,100%
Cn1c2c(c3ccc(Cl)c(Cl)c31)C(C#N)C1(CCCC1)NC2=O (stereo not drawn),"thermal stability, DSF",10 µM,ΔTm,-0.5 °C
N#CCCc1ccc2c(c1)-c1[nH]c3ccc([N+](=O)[O-])cc3c1CC(=O)N2,cell-free assay,0.5 µM,remaining signal,77.5%
Cc1sc(C(=O)NC2COC2)cc1-n1cc(NC(=O)Nc2c(F)cccc2Cl)cn1,"enzyme activity, inhibitor",10 µM,remaining activity,103%
COc1cc2nccc(Oc3ccc(NC(=O)c4c5n(n(-c6ccc(F)cc6)c4=O)CCCC5)cc3)c2cc1OC,"enzyme activity, inhibitor",0.1 µM,inhibition,100%
